Test results: ChEMBL document CHEMBL4145466, “Design, synthesis, and biological evaluation of novel combretastatin A-4 thio derivatives as microtubule targeting agents” (Eur J Med Chem, 2018)
pIC50: −log10 of the molar value. Active and inactive are the calls of the source. The calls are words filed in the database; no cut-off is given here.

Key:
HaCaT [1] = assay: Cell cycle arrest in human HaCaT cells assessed as accumulation of cells at G2/M phase at 0.1 to 1 uM after 24 hrs by propidium iodide staining-based FACS analysis
Outline: (§1)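 Cells were seeded at 5 × 10^5 per well in DMEM with 10% FBS and left overnight, then exposed to 0.1, 0.5 or 1 µM for 24 h. DMSO served as the negative control and 50 nM camptothecin as the positive control. Cells were trypsinized, fixed in 70% ethanol for 30 min at 4 °C, stained with 50 µg/mL PI plus 100 µg/mL RNase A for 30 min in the dark, and analysed by flow cytometry. Results are mean ± SD of three experiments, compared by ANOVA with Dunnett's test.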

SK-OV-3 [2] = assay: Induction of apoptosis in human SKOV3 cells after 24 hrs by FITC Annexin V/propidium iodide staining-based FACScan flow cytometric analysis; assay type: functional, cell-based
Outline: (§2)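 After 24 h of compound exposure, 1 × 10^6 cells were labelled with annexin V-FITC and PI for 15 min at 25 °C in the dark. They were read on a FACScan with 488 nm excitation, detecting FITC at 525 nm and PI at 620 nm. Results are mean ± SD of three independent experiments, with Dunnett's test against control.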

MDA-MB-231 [3] = assay: Induction of apoptosis in human MDA-MB-231 cells assessed as increase in histone-associated DNA fragments in mononucleosomes at 0.1 uM after 24 hrs by ELISA; assay type: functional, cell-based
Outline: (§3)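 Cells (2 × 10^4) were incubated for 24 h at 0.1, 0.5 or 1 µM, lysed and centrifuged. Supernatants went onto a streptavidin plate with anti-histone-biotin and anti-DNA-peroxidase for 2 h, followed by ABTS for 30 min and a reading at 405 nm. Nucleosome content was expressed as an enrichment factor, as mean ± SD of three experiments.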

SK-OV-3 [4] = assay: Cell cycle arrest in human SKOV3 cells assessed as accumulation of cells at G2/M phase at 0.1 to 1 uM after 24 hrs by propidium iodide staining-based FACS analysis; assay type: functional; outline: as §1
SK-OV-3 [5] = assay: Cytotoxicity against human SKOV3 cells after 48 hrs by MTT assay; assay type: functional, cell-based; conditions: SK-OV-3, 48 h
Outline: (§4)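 Cells in DMEM with 10% FBS were plated at 2 × 10^4 per well and left overnight, then treated for 48 h at 0.6–20 µM (six concentrations) from 10 mM DMSO stocks. MTT was added for 2 h, and formazan was dissolved in DMSO and read at 570 nm. Viability was expressed as % of control, with IC50 taken from dose-response curves. Results are mean ± SD of three independent experiments.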

A-431 [6] = assay: Induction of apoptosis in human A431 cells assessed as increase in histone-associated DNA fragments in oligonucleosomes at 0.1 uM after 24 hrs by ELISA; assay type: functional, cell-based; outline: as §3
A-431 [7] = assay: Cell cycle arrest in human A431 cells assessed as accumulation of cells at G2/M phase at 0.1 to 1 uM after 24 hrs by propidium iodide staining-based FACS analysis; assay type: functional; outline: as §1
Tubulin [8] = assay: Inhibition of tubulin polymerization in human HaCaT cells assessed as perturbation in cytoskeleton structure at 1 uM after 24 hrs by ELISA; assay type: cell-based
HeLa [9] = assay: Cytotoxicity against human HeLa cells after 48 hrs by MTT assay; assay type: functional, cell-based; outline: as §4
Tubulin [10] = assay: Inhibition of tubulin polymerization in human HaCaT cells assessed as micronuclei formation at 1 uM after 24 hrs by ELISA; assay type: cell-based
HeLa [11] = assay: Induction of apoptosis in human HeLa cells assessed as increase in histone-associated DNA fragments in mononucleosomes at 0.1 uM after 24 hrs by ELISA; assay type: functional, cell-based; outline: as §3
MCF7 [12] = assay: Induction of apoptosis in human MCF7 cells after 24 hrs by FITC Annexin V/propidium iodide staining-based FACScan flow cytometric analysis; assay type: functional, cell-based; outline: as §2
MCF7 [13] = assay: Cytotoxicity against human MCF7 cells after 48 hrs by MTT assay; assay type: functional, cell-based; conditions: MCF7, 48 h; outline: as §4
MDA-MB-231 [14] = assay: Induction of apoptosis in human MDA-MB-231 cells assessed as increase in histone-associated DNA fragments in oligonucleosomes at 0.1 uM after 24 hrs by ELISA; assay type: functional, cell-based; outline: as §3
[15] = Cytotoxicity against human CCD39Lu cells after 48 hrs by MTT assay; assay type: cell-based; outline: as §4
A-431 [16] = assay: Induction of apoptosis in human A431 cells assessed as increase in histone-associated DNA fragments in mononucleosomes at 0.1 uM after 24 hrs by ELISA; assay type: functional, cell-based; outline: as §3
MDA-MB-231 [17] = assay: Induction of apoptosis in human MDA-MB-231 cells after 24 hrs by FITC Annexin V/propidium iodide staining-based FACScan flow cytometric analysis; assay type: functional, cell-based; outline: as §2
HaCaT [18] = assay: Induction of apoptosis in human HaCaT cells assessed as increase in histone-associated DNA fragments in mononucleosomes at 0.1 uM after 24 hrs by ELISA; assay type: cell-based
Outline: (§5)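 HaCaT cells (2 × 10^4), grown in DMEM with 10% FBS, penicillin/streptomycin and 2 mM L-glutamine, exposed to compound (DMSO stock) for 24 h. Cells lysed, supernatant taken after centrifugation and incubated 2 h on a streptavidin-coated plate with anti-histone-biotin and anti-DNA-peroxidase. ABTS added for 30 min, A405 read. Output is enrichment factor vs control, mean ± SD of three independent experiments.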

MCF7 [19] = assay: Induction of apoptosis in human MCF7 cells assessed as increase in histone-associated DNA fragments in mononucleosomes at 0.1 uM after 24 hrs by ELISA; assay type: functional, cell-based; outline: as §3
Tubulin [20] = assay: Inhibition of tubulin polymerization in human HaCaT cells assessed as perturbation in cytoskeleton structure at 1 uM after 24 hrs by Hoechst 33258/FITC staining-based […]; assay type: cell-based
Outline: (§6)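 Cells seeded at 12.5 × 10^4 per well and exposed to 1 µM compound for 24 h. Nuclei were stained with Hoechst 33258 (10 µg/mL, 30 min, 37 °C), then fixed in 4% formaldehyde/PBS (15 min, RT). Cells were permeabilized with 1% Triton X-100, blocked with 2% BSA/PBS for 1 h, and incubated with anti-α-tubulin-FITC (1:50) overnight at 4 °C. Imaged by fluorescence microscopy.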

HeLa [21] = assay: Induction of apoptosis in human HeLa cells after 24 hrs by FITC Annexin V/propidium iodide staining-based FACScan flow cytometric analysis; assay type: functional, cell-based; outline: as §2
A-431 [22] = assay: Induction of apoptosis in human A431 cells after 24 hrs by FITC Annexin V/propidium iodide staining-based FACScan flow cytometric analysis; assay type: functional, cell-based; outline: as §2
HaCaT [23] = assay: Induction of apoptosis in human HaCaT cells after 24 hrs by FITC Annexin V/propidium iodide staining-based FACScan flow cytometric analysis; assay type: cell-based; outline: as §2
SK-OV-3 [24] = assay: Induction of apoptosis in human SKOV3 cells assessed as increase in histone-associated DNA fragments in mononucleosomes at 0.1 uM after 24 hrs by ELISA; assay type: functional, cell-based; outline: as §3
HaCaT [25] = assay: Induction of apoptosis in human HaCaT cells assessed as increase in histone-associated DNA fragments in oligonucleosomes at 0.1 uM after 24 hrs by ELISA; assay type: cell-based; outline: as §5
A-431 [26] = assay: Cytotoxicity against human A431 cells after 48 hrs by MTT assay; assay type: functional, cell-based; conditions: A-431, 48 h; outline: as §4
MDA-MB-231 [27] = assay: Cytotoxicity against human MDA-MB-231 cells after 48 hrs by MTT assay; assay type: functional, cell-based; conditions: MDA-MB-231, 48 h; outline: as §4
[28] = Inhibition of porcine tubulin polymerization after 1 hr by spectrophotometric analysis; design: species or system Sus scrofa
Outline: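 Polymerization was started by shifting from 4 °C to 37 °C, and absorbance was followed at 37 °C for 60 min. The vehicle served as control.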

Tubulin [29] = assay: Inhibition of tubulin polymerization in human HaCaT cells assessed as micronuclei formation at 1 uM after 24 hrs by Hoechst 33258/FITC staining-based […]; assay type: cell-based; outline: as §6
SK-OV-3 [30] = assay: Induction of apoptosis in human SKOV3 cells assessed as increase in histone-associated DNA fragments in oligonucleosomes at 0.1 uM after 24 hrs by ELISA; assay type: functional, cell-based; outline: as §3
A549 = assay: Cytotoxicity against human A549 cells after 48 hrs by MTT assay; assay type: functional, cell-based; conditions: A549, 48 h
MCF7 [31] = assay: Cell cycle arrest in human MCF7 cells assessed as accumulation of cells at G2/M phase at 0.1 to 1 uM after 24 hrs by propidium iodide staining-based FACS analysis; assay type: functional; outline: as §1
HeLa [32] = assay: Induction of apoptosis in human HeLa cells assessed as increase in histone-associated DNA fragments in oligonucleosomes at 0.1 uM after 24 hrs by ELISA; assay type: functional, cell-based; outline: as §3
MDA-MB-231 [33] = assay: Cell cycle arrest in human MDA-MB-231 cells assessed as accumulation of cells at G2/M phase at 0.1 to 1 uM after 24 hrs by propidium iodide staining-based FACS analysis; assay type: functional; outline: as §1
HaCaT [34] = assay: Cytotoxicity against human HaCaT cells after 48 hrs by MTT assay; assay type: cell-based; outline: as §4
MCF7 [35] = assay: Induction of apoptosis in human MCF7 cells assessed as increase in histone-associated DNA fragments in oligonucleosomes at 0.1 uM after 24 hrs by ELISA; assay type: functional, cell-based; outline: as §3

COc1ccc(/C=C\c2cc(OC)c(OC)c(OC)c2)cc1O [COMBRETASTATIN A4]
Activity (HaCaT [1]): Toxic
Activity (SK-OV-3 [2]): Dose-dependent effect
Activity (MDA-MB-231 [3]): Active
Activity (SK-OV-3 [4]): Active
pIC50 (SK-OV-3 [5]): 6.42
Activity (A-431 [6]): Active
Activity (A-431 [7]): Active
inhibition (INH) (Tubulin [8]): Active
pIC50 (HeLa [9]): 6.96
inhibition (INH) (Tubulin [10]): Active
Activity (HeLa [11]): Active
Activity (MCF7 [12]): Dose-dependent effect
pIC50 (MCF7 [13]): 6.77
Activity (MDA-MB-231 [14]): Active
pIC50 [15]: 8.05
Activity (A-431 [16]): Active
Activity (MDA-MB-231 [17]): Dose-dependent effect
Activity (HaCaT [18]): Toxic
Activity (MCF7 [19]): Active
inhibition (INH) (Tubulin [20]): Active
Activity (HeLa [21]): Dose-dependent effect
Activity (A-431 [22]): Dose-dependent effect
Activity (HaCaT [23]): Dose-dependent effect
Activity (SK-OV-3 [24]): Active
Activity (HaCaT [25]): Toxic
pIC50 (A-431 [26]): 6.60
pIC50 (MDA-MB-231 [27]): 6.25
pIC50 [28]: 5.57
inhibition (INH) (Tubulin [29]): Active
Activity (SK-OV-3 [30]): Active
pIC50 (A549): < 4.70
Activity (MCF7 [31]): Active
Activity (HeLa [32]): Active
Activity (MDA-MB-231 [33]): Active
pIC50 (HaCaT [34]): 6.72
Activity (MCF7 [35]): Active
